In ChEMBL document CHEMBL4610063, “Mangiferin: A promising natural xanthone from Mangifera indica for the control of acyclovir - resistant herpes simplex virus 1 infection” (Bioorg Med Chem, 2020):
Calls of active or inactive are those of the source. The calls are words filed in the database; no cut-off is given here.

Experiments:
Human alphaherpesvirus 1 [1] = assay: Antiviral activity against ACV-resistant Herpes simplex virus 1 AR-29 infected in African green monkey Vero cells assessed as inhibition of viral infection at 6.25 ug/ml measured after 72 hrs by crystal violet staining based plaque reduction assay relative to control; type: functional; settings: Human alphaherpesvirus 1, AR-29, Vero
In short: (§1)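 Plaque reduction in Vero cells. Mangiferin at 3.12, 6.25, 12.5 or 25 μg/mL is added at infection (0 h) with HSV-1 (10^5 PFU/mL). Agarose overlay with 25 mM MgCl2, 72 h at 37 °C/5% CO2, 20% formaldehyde fix, 0.5% crystal violet stain. %VI is taken against virus control. IC50 comes from linear regression of inhibition curves. Triplicate independent experiments.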

Human alphaherpesvirus 1 [2] = assay: Antiviral activity against ACV-sensitive Herpes simplex virus 1 KOS infected in African green monkey Vero cells assessed as inhibition of viral infection at 25 ug/ml measured after 72 hrs by crystal violet staining based plaque reduction assay relative to control; type: functional; settings: Human alphaherpesvirus 1, strain KOS; in short: as §1
Human alphaherpesvirus 1 [3] = assay: Antiviral activity against ACV-sensitive Herpes simplex virus 1 KOS infected in male Balb/c mouse assessed as change in dermis thickness at 0.7% w/w applied topically 5 times a day at 3 hrs interval for 10 days measured on day 10 post infection by H and E staining based histological analysis; settings: strain KOS
Human alphaherpesvirus 1 [4] = assay: Antiviral activity against ACV-sensitive Herpes simplex virus 1 KOS infected in male Balb/c mouse assessed as reduction in ulcerated lesion at 0.7% w/w applied topically 5 times a day at 3 hrs interval for 10 days measured on day 5 post infection; type: functional, organism-based; settings: strain KOS
In short: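 Balb/c mice (5 weeks, 22–27 g; six per group, sexes tested separately) had the right mid-flank depilated under i.p. anaesthesia and needle-scarified 24 h later. They were inoculated with 70 μL HSV-1 KOS (10^5 PFU/mL). From 4 h post-infection, O/W emulsion with 0.7% w/w mangiferin or ACV cream (50 mg/g) was applied topically 5 times daily for 10 days. Lesions were scored daily.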

**Q.** For `O=c1c2cc(O)c(O)cc2oc2cc(O)c([C@@H]3O[C@H](CO)[C@@H](O)[C@H](O)[C@H]3O)c(O)c12` [MANGIFERIN], which inhibition at 6.25 µg/mL (Human alphaherpesvirus 1 [1]) is on record?
**A.** Its inhibition at 6.25 µg/mL is 94.4%.

**Q.** What about the inhibition at 25 µg/mL (Human alphaherpesvirus 1 [2]) of the same compound?
**A.** The inhibition at 25 µg/mL was 100%.

**Q.** And the Activity (Human alphaherpesvirus 1 [3])?
**A.** Its Activity is “inactive”.

**Q.** What about the Activity (Human alphaherpesvirus 1 [4]) of the same compound?
**A.** The Activity was “inactive”.
